Experimental findings from ChEMBL document CHEMBL4251588, “2-Alkoxycarbonyl-3-arylamino-5-substituted thiophenes as a novel class of antimicrotubule agents: Design, synthesis, cell growth and tubulin polymerization inhibition” (Eur J Med Chem, 2018) are described below.

pIC50: −log10 of the molar value. Active and inactive are the calls of the source. The rule behind the calls is not given here.

What is called pIC50 is the negative decadic logarithm of the IC50, by convention in mol/L. One may read the GI50 as the concentration giving 50% growth inhibition. A word on the inhibition: it is the relative decrease from the control value, in per cent.

In one data set the test system is L1210. In words: Antiproliferative activity against mouse L1210 cells after 2 days by Coulter counter method. Type of data set: functional, cell-based. The conditions noted are these: L1210, 48 h. The essentials: (§1)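 Cells suspended at 300,000–500,000 cells/mL; 100 μL suspension added to 100 μL of compound dilutions. Incubated at 37 °C for 2 days (L1210, FM3A), 3 days (CEM) or 4 days (HeLa), then counted by Coulter counter. IC50 is the concentration giving 50% inhibition of proliferation. Values are mean ± SD of two to three independent experiments.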
As for `COC(=O)c1sc(-c2cccc(OC)c2)cc1Nc1cc(OC)c(OC)c(OC)c1`, the pIC50 was 5.96.

For the molecule `COC(=O)c1sc(-c2ccc(OC)c(OC)c2)cc1Nc1cc(OC)c(OC)c(OC)c1`, the pIC50 was 6.32.

On to `COC(=O)c1sc(-c2ccccc2)cc1Nc1cc(OC)c(OC)c(OC)c1`, for which the pIC50 is 6.62.

`COC(=O)c1sc(-c2ccc(C)cc2)cc1Nc1cc(OC)c(OC)c(OC)c1` showed a pIC50 of 6.82.

The molecule `COC(=O)c1sc(-c2ccc(Cl)c(Cl)c2)cc1Nc1cc(OC)c(OC)c(OC)c1` had a pIC50 of 5.24.

In another data set the test system is FM3A. In words: Antiproliferative activity against mouse FM3A cells after 2 days by Coulter counter method. The format is functional, cell-based. The following applies: 48 h. The method in brief:
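Cells suspended at 300,000–500,000 cells/mL; 100 μL suspension added to 100 μL of compound dilutions. Incubated at 37 °C for 2 days (L1210, FM3A), 3 days (CEM) or 4 days (HeLa), then counted by Coulter counter. Values are mean ± SD of two to three independent experiments.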
As to `COC(=O)c1sc(-c2cccc(OC)c2)cc1Nc1cc(OC)c(OC)c(OC)c1`, the pIC50 is 6.00.

As to `COC(=O)c1sc(-c2ccc(OC)c(OC)c2)cc1Nc1cc(OC)c(OC)c(OC)c1`, the pIC50 is 6.37.

For the molecule `COC(=O)c1sc(-c2ccccc2)cc1Nc1cc(OC)c(OC)c(OC)c1`, the pIC50 was 6.68.

`COC(=O)c1sc(-c2ccc(C)cc2)cc1Nc1cc(OC)c(OC)c(OC)c1`: the pIC50 was 6.74.

The molecule `COC(=O)c1sc(-c2ccc(Cl)c(Cl)c2)cc1Nc1cc(OC)c(OC)c(OC)c1` had a pIC50 of 5.34.

The subject of another data set is CCRF-CEM. In words: Antiproliferative activity against human CEM cells after 3 days by Coulter counter method. The format is functional, cell-based. The following applies: 72 h. The essentials:
as §1
Regarding `COC(=O)c1sc(-c2cccc(OC)c2)cc1Nc1cc(OC)c(OC)c(OC)c1`, the pIC50 is 6.16.

The molecule `COC(=O)c1sc(-c2ccc(OC)c(OC)c2)cc1Nc1cc(OC)c(OC)c(OC)c1` gave a pIC50 of 6.33.

Regarding `COC(=O)c1sc(-c2ccccc2)cc1Nc1cc(OC)c(OC)c(OC)c1`, the pIC50 is 6.70.

With `COC(=O)c1sc(-c2ccc(C)cc2)cc1Nc1cc(OC)c(OC)c(OC)c1`, the pIC50 is 6.74.

In turn, `COC(=O)c1sc(-c2ccc(Cl)c(Cl)c2)cc1Nc1cc(OC)c(OC)c(OC)c1` gave a pIC50 of 5.48.

The next data set has as its system HeLa. In words: Antiproliferative activity against human HeLa cells after 4 days by Coulter counter method. The format is functional, cell-based. The following applies: 96 h. The essentials: as §1
Regarding `COC(=O)c1sc(-c2cccc(OC)c2)cc1Nc1cc(OC)c(OC)c(OC)c1`, the pIC50 was 6.10.

Regarding `COC(=O)c1sc(-c2ccc(OC)c(OC)c2)cc1Nc1cc(OC)c(OC)c(OC)c1`, the pIC50 was 6.05.

In the case of `COC(=O)c1sc(-c2ccccc2)cc1Nc1cc(OC)c(OC)c(OC)c1`, the pIC50 is 6.17.

With `COC(=O)c1sc(-c2ccc(C)cc2)cc1Nc1cc(OC)c(OC)c(OC)c1`, the negative-log IC50 (pIC50) was 6.59.

Take `COC(=O)c1sc(-c2ccc(Cl)c(Cl)c2)cc1Nc1cc(OC)c(OC)c(OC)c1`: the pIC50 was 5.30.

The test system of a further data set is PBL. In words: Growth inhibition of resting human PBL after 72 hrs by MTT assay. The format is cell-based.
Settings: not given
The method in brief: (§2)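 Donor PBL isolated by density gradient, washed, held overnight at 1.0 × 10^6 cells/mL in RPMI-1640 with 10% FBS. Non-adherent cells reseeded at 5 × 10^5 cells/mL, with 2.5 μg/mL PHA (proliferating) or without it (resting), then given compound dilutions. MTT viability read after 72 h. GI50 is the concentration giving 50% growth reduction; mean ± SEM of two experiments.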
For orientation: Formazan colour is commonly taken as a measure of viable cells.
Consider `COC(=O)c1sc(-c2ccccc2)cc1Nc1cc(OC)c(OC)c(OC)c1`, for which it took 45700 nM to inhibit growth by half (GI50).

`COC(=O)c1sc(-c2ccc(C)cc2)cc1Nc1cc(OC)c(OC)c(OC)c1`: growth was halved (GI50) at 31700 nM.

The test system of the next data set is PBL. In words: Growth inhibition of human PHA-stimulated PBL after 72 hrs by MTT assay. The format is cell-based.
Settings: not given
The method in brief:
as §2
Molecule `COC(=O)c1sc(-c2ccccc2)cc1Nc1cc(OC)c(OC)c(OC)c1` displayed a GI50 of 19000 nM.

`COC(=O)c1sc(-c2ccc(C)cc2)cc1Nc1cc(OC)c(OC)c(OC)c1`: the GI50 came out at 20000 nM.

System in the next data set: not listed separately
In words: Inhibition of bovine brain tubulin polymerization in presence of GTP by spectrophotometric analysis. On the set-up: species or system Bos taurus.
Settings: not given
The essentials:
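0.4 mM GTP added, mixtures rewarmed to 30 °C in cuvettes and turbidity followed at 350 nm.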
Regarding `COC(=O)c1sc(-c2ccc(OC)c(OC)c2)cc1Nc1cc(OC)c(OC)c(OC)c1`, the pIC50 is 5.57.

As for `COC(=O)c1sc(-c2ccccc2)cc1Nc1cc(OC)c(OC)c(OC)c1`, the pIC50 is 5.89.

`COC(=O)c1sc(-c2ccc(C)cc2)cc1Nc1cc(OC)c(OC)c(OC)c1`: the pIC50 was 5.92.

The next data set is filed under the species Bos taurus. In words: Inhibition of [3H]colchicine binding to bovine brain tubulin at 5 uM relative to control.
Settings: not given
The essentials:
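Reaction mixtures held 1 μM tubulin, 5 μM [3H]colchicine and 5 μM test compound. Inhibition of radiolabelled colchicine binding was measured by a previously described method.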
Molecule `COC(=O)c1sc(-c2ccc(OC)c(OC)c2)cc1Nc1cc(OC)c(OC)c(OC)c1` came in with an inhibition of 30%.

`COC(=O)c1sc(-c2ccccc2)cc1Nc1cc(OC)c(OC)c(OC)c1` yielded an inhibition of 57%.

The molecule `COC(=O)c1sc(-c2ccc(C)cc2)cc1Nc1cc(OC)c(OC)c(OC)c1` came in with an inhibition of 70%.

A further data set has as its system HeLa. In words: Cell cycle arrest in human HeLa cells assessed as reduction of cells at G1 phase up to 500 uM after 24 hrs by propidium iodide staining-based flow cytometric analysis. Type of data set: functional. The following applies: in the assay text read “500 nM” for “500 uM”. The essentials:
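5 × 10^5 HeLa cells exposed to graded compound levels for 24 h; harvested, fixed in ice-cold 70% ethanol, lysed in buffer containing RNase A and 0.1% Triton X-100, PI-stained, DNA content read by flow cytometry. Phase percentages are means ± SEM of two independent experiments.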
Background: In flow cytometry, cells or beads pass a laser one at a time.
As to `COC(=O)c1sc(-c2ccccc2)cc1Nc1cc(OC)c(OC)c(OC)c1`, the result was Active.

`COC(=O)c1sc(-c2ccc(C)cc2)cc1Nc1cc(OC)c(OC)c(OC)c1`: the outcome was Active.

In another data set the test system is HeLa. In words: Induction of apoptosis in human HeLa cells at 125 to 500 nM after 24 to 48 hrs by annexin V-FITC/propidium iodide staining-based flow cytometric analysis. Type of data set: functional, cell-based.
Settings: not given
The method in brief:
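Treated HeLa cells were harvested at 24 or 48 h and double-labeled with annexin-V-FITC, which marks exposed phosphatidylserine, and PI. Apoptotic fractions were measured by flow cytometry; mean ± SEM of three independent experiments.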
As to `COC(=O)c1sc(-c2ccccc2)cc1Nc1cc(OC)c(OC)c(OC)c1`, the outcome was Active.

`COC(=O)c1sc(-c2ccc(C)cc2)cc1Nc1cc(OC)c(OC)c(OC)c1`: the outcome was Active.

The test system of the next data set is HeLa. In words: Cell cycle arrest in human HeLa cells assessed as increase in cells at S phase at 500 nM after 24 hrs by propidium iodide staining-based flow cytometric analysis.
Settings: not given
Consider `COC(=O)c1sc(-c2ccccc2)cc1Nc1cc(OC)c(OC)c(OC)c1`, for which the outcome was Active.

Regarding `COC(=O)c1sc(-c2ccc(C)cc2)cc1Nc1cc(OC)c(OC)c(OC)c1`, the result was Active.

The next data set relates to HeLa. In words: Cell cycle arrest in human HeLa cells assessed as accumulation of cells at G2/M phase at 500 nM after 24 hrs by propidium iodide staining-based flow cytometric analysis.
Settings: not given
With `COC(=O)c1sc(-c2ccccc2)cc1Nc1cc(OC)c(OC)c(OC)c1`, the result was Active.

Consider `COC(=O)c1sc(-c2ccc(C)cc2)cc1Nc1cc(OC)c(OC)c(OC)c1`, for which the outcome was Active.
